Screening results (PubChem)
T cruzi inh = blocks replication of Trypanosoma cruzi | hit rate 1.4% among 300,000 | inhibition, % (concentration not given with the values) | T. cruzi beta-gal in NIH3T3, luminescence, 90 h;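 active means mean inhibition across valid replicates above about 55%, limit read from the data; inconclusive means mean below that limit but half or more replicates reach it; inactive means mean below it, under half of replicates reach it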;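 further: signal also drops with host cell toxicity which is not excluded here; higher percent means less beta-gal luminescence so fewer parasites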
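System: NIH/3T3 fibroblasts plus reporter T. cruzi. Medium: DMEM plus 2% FBS. Probe or stimulus: 5000 reporter trypomastigotes per well. Compound: single 50 nL compound addition per well in DMSO. Incubation: co-culture of at least 90 h after 3 h attachment. Detection: GalScreen β-gal luminescence, detergent lysis, 60 min. Evaluation: parasite load inhibition, %.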
Beta cell apopt = blocks beta cell apoptosis; INS-1E cytokine-induced death, ATP luminescence, 48 h; percent of positive-control rescue, neutral wells zero; protection from apoptosis, % (concentration not given with the values); hit rate 0.8% among 300,000;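 active means Every replicate reaches about 75%, or at least half do and their mean reaches it too, limit read from the data; inconclusive means At least half of replicates reach the limit but their mean does not; inactive means Under half of replicates reach the limit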;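 further: higher means more ATP so stronger rescue from cytokine killing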
CSC inhib = blocks cancer stem cells | cancer stem cell-like cells viability, luminescence | hit rate 1.1% among 300,000 | inhibition, % at 7.5 µM | AID 2717; in the data active means inhibition above about 75%; inconclusive means no clear call, values can overlap the other calls; tested in HMLE shEcad cells
Calb FLC = C. albicans growth modulation with fluconazole; C. albicans CaCi-2 + fluconazole, Alamar Blue growth, 48 h; growth inhibition, % (concentration not given with the values); hit rate 0.57% among 300,000; AID 1979;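 active means growth inhibition above about 58% in most replicates, limit read from the data, passing the limit was not always enough; inconclusive means exactly half the replicates above a set limit; inactive means most replicates below a set limit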;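 further: all wells also contain fluconazole at 8 µg/ml as a sub-toxic cotreatment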
SKKanGAS inh = inhibitors of SKKanGAS S. pyogenes growth in kanamycin (SK-promoter or general growth effect). BacTiter-Glo, 6 h. inhibition, % at 7.5 µM. hit rate 1.3% among 300,000. AID 1662;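 active means mean replicate score, as percent of positive control median, at least 50; inconclusive means mean below 50 but one replicate at or above 50; inactive means mean and every replicate below 50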;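 further: strain carries kanamycin resistance gene driven by streptokinase promoter and grows in 40 µg/ml kanamycin; loss of luminescence reflects streptokinase promoter inhibition or plain growth inhibition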
Mdm2-MdmX inh = human Mdm2/MdmX binding inhibition; SaOS-2 split-luciferase Mdm2/MdmX complementation, luminescence; AID 485346; hit rate 3% among 330,000; O15151+Q00987; inhibition, % at 8 µM;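 active means inhibition of at least 50% at 8 µM in the primary screen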
Target sequence (O15151 whole entry, looked up): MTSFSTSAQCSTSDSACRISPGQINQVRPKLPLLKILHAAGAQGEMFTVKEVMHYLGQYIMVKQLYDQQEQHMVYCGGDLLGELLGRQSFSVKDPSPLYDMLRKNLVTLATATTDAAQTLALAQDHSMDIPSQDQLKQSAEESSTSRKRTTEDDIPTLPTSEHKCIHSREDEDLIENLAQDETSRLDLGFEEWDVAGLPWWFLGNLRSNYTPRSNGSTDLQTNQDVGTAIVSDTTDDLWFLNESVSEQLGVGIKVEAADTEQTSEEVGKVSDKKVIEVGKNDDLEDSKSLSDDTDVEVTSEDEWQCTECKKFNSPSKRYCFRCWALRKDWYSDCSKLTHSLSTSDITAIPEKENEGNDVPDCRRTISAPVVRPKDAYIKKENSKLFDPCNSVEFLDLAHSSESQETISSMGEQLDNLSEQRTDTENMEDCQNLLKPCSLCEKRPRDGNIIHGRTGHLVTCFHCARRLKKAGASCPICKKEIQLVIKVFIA
Target sequence (Q00987 whole entry, looked up): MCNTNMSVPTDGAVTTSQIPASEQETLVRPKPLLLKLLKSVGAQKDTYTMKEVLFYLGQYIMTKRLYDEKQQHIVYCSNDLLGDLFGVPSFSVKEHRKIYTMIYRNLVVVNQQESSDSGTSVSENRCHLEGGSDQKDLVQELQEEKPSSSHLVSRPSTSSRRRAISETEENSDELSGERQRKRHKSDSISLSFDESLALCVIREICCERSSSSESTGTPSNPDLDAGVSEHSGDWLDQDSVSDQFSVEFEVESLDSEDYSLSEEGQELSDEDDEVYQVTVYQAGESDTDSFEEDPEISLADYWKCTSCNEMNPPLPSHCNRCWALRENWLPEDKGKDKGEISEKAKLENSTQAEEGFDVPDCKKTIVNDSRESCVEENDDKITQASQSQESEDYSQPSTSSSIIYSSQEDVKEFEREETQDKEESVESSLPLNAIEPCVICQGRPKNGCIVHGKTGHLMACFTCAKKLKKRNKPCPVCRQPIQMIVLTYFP
A number is an active result; 0 = inactive; ? = inconclusive; - = no result given. Rows were chosen to be rich in hits. Some 5.7% of all compounds tested hit in one or more screens of this group.

SMILES	T cruzi inh	Beta cell apopt	CSC inhib	Calb FLC	SKKanGAS inh	Mdm2-MdmX inh
CC(=O)c1cccc(OCC(O)CNCCc2ccc(Cl)cc2)c1 (configuration not stated)	0	0	0	-	0	0
C[n+]1ccc(/C=N/Nc2nc(Cl)c(C#N)c(Cl)c2Cl)cc1	0	-	0	0	91	0
O=C1COc2ccc(N3C(=O)C=CC3=O)cc2N1	0	0	89	0	0	0
CCOc1ccc(C(=O)COC(=O)CNC(=O)C2CCCCC2)cc1	-	0	0	-	-	0
CCOC(=O)c1ccc(Nc2nc(C)nc3c2nnn3Cc2ccccc2)cc1	0	-	0	0	53	0
Cn1ccsc1=NC(=O)c1ccc([N+](=O)[O-])o1	60	0	0	0	0	0
Cc1ccc(S(=O)OCC(=O)Nc2cc(Cl)ccc2N2CCOCC2)cc1 (configuration not stated)	0	0	0	0	0	0
CC1=C(C(=O)Nc2ccccc2C(=O)NC2CCC(C)CC2)SCCO1 (configuration not stated)	0	0	0	0	0	0
O=S1(=O)c2ccccc2N=NN1Cc1ccc(Cl)c(Cl)c1	0	0	0	0	0	0
COC(=O)[C@H](CC(C)C)NC(=O)Cn1cnc(C(=O)Nc2ccc(C)c(C)c2)n1	-	-	-	-	-	0
CC(=O)NC/C(C)=N\Nc1ccc([N+](=O)[O-])cc1	0	0	0	113	0	0
CC(C)(C)c1ccc(OCCn2nc(C(=O)O)c3ccccc3c2=O)cc1	0	0	0	0	0	0
CCOC(=O)CC(/C(C)=N\O)c1ccccc1 (configuration not stated)	0	0	0	99	0	0
Cc1ccc(-n2c(SCC(=O)Nc3ccc4c5c(cccc35)CC4)nc(O)c(C)c2=O)cc1	0	0	0	0	0	0
COc1ccc(C(CNC(=O)C(CCSC)NC(=O)c2ccccc2OC)N2CCCCC2)cc1 (configuration not stated)	0	0	-	0	0	0
Cc1ccc(C2=NNC3(CCOC(C)(C)C3)S2)cc1 (configuration not stated)	0	0	0	95	0	0
COc1ccc(-c2nc(NC(C)=O)sc2-c2ccc(OC)cc2)cc1	0	0	0	0	67	0
COc1cc(/C=C2/SC(=S)N(CCC(=O)Nc3ccc(C(=O)O)cc3)C2=O)cc(OC)c1OC	0	0	0	0	0	0
Cc1ccc(N2C(=O)c3ccccc3C2C(=O)c2ccc(C)c(C)c2O)cc1 (configuration not stated)	0	0	0	0	0	0
O=C(Nc1ccc(Cl)cc1)N1CCN(c2ccc3nnc(-c4ccc(F)cc4)n3n2)CC1	0	0	0	0	63	0
O=C(CN1CCC(c2nc3ccccc3s2)CC1)NCc1cccs1	68	0	0	0	0	0
O=C(NCCC1=CCCCC1)C1CCC(CNc2nc(=S)[nH]c3ccccc23)CC1 (configuration not stated)	0	0	0	0	0	0
COc1ccc(Nc2nc(-c3cccs3)nc3ccccc23)cc1	0	0	78	?	0	0
Nc1nc2ccccc2n1CCOc1ccc(F)cc1	0	-	0	0	0	0
COc1ccc(-c2csc(N(CCCN(C)C)C(=O)c3ccc(C)cc3)n2)cc1	0	0	0	0	0	0
SMILES	T cruzi inh	Beta cell apopt	CSC inhib	Calb FLC	SKKanGAS inh	Mdm2-MdmX inh
COc1cc(C=O)ccc1OC(=O)Nc1ccccc1	0	0	0	0	0	0
COc1ccc(N2CCN(C(=O)C3CCN(S(=O)(=O)c4ccc(F)cc4)CC3)CC2)cc1	0	0	0	0	0	0
Cc1cc([N+](=O)[O-])nn1CC(=O)N/N=C/c1ccc(O)cc1O	0	0	80	0	0	0
NC(=O)c1ccc(NC(=O)COC(=O)CC23CC4CC(CC(Br)(C4)C2)C3)cc1	-	0	0	-	-	0
O=C(Nc1ccc(Br)cc1)c1cc([N+](=O)[O-])cc([N+](=O)[O-])c1	71	0	0	0	0	0
COCCOc1ccc(C(F)(F)F)cc1NC(=O)COC(=O)c1ccc(N2CCCC2=O)cc1	-	0	0	-	-	0
O=C(COc1ccccc1)N/N=C/c1ccc([N+](=O)[O-])o1	83	0	0	0	0	0
c1ccc2c(c1)ncn2CCCCOc1ccc2c(c1)CCC2	0	91.2	0	0	0	0
OC(CN1CCN(C(c2ccccc2)c2ccccc2)CC1)c1ccccc1 (configuration not stated)	0	0	0	0	0	0
Cc1cccc(C(=O)OC2CCN(C)CC2)c1	0	0	0	0	0	0
Cc1ccc(S(=O)(=O)/N=C(/c2ccccc2)N2CCOCC2)c(C)c1	0	-	0	81	0	0
CCOC(=O)N1CCC(n2c(SCC(=O)NCc3ccccc3)nc3ccccc3c2=O)CC1	0	0	0	0	0	0
Cc1ccc2nc(-c3ccncc3)c(NC3CCCC3)n2c1	77	0	0	0	0	0
O=C(CN1C(=O)CCC1=O)NNc1ccc2ccccc2c1	-	0	0	100	0	0
COc1ccc(NC(=O)CSc2nc(C3CC3)nc3ccccc23)c(OC)c1	0	0	0	0	0	0
O=C1CCC/C(=N/Nc2ccc(Cl)cc2)C1	0	0	0	106	0	0
CN1CCN(C2Cc3ccccc3Sc3ccc(Cl)cc32)CC1 (configuration not stated)	-	0	0	-	-	0
Cc1ccc2nc(-c3ccc(N)cc3)sc2c1	0	0	0	0	54	0
CC(=O)N/C(=C\c1cccc([N+](=O)[O-])c1)C(=O)NC1CCCCC1	0	0	0	0	0	0
CCOc1ccc(C2=Nn3c(CC)nnc3SC2)cc1	-	0	-	-	-	0
Cc1cccc(Cl)c1OCCCCn1ccnc1	65.6	0	-	0	0	0
Cc1cc(=O)c(C(=O)O)cn1Nc1ccc(Cl)cc1	0	0	0	0	65	0
COc1ccc(CCC(=O)Nc2ccc(-c3noc(-c4ccc(OC)c(OC)c4)n3)cc2)cc1	0	-	0	0	0	0
CCOc1cc2c3c(c1)C(C)CC(C)(C)N3C(=O)C2=O (configuration not stated)	0	0	0	0	0	0
O=C(N/N=C/c1ccc(-c2ccc([N+](=O)[O-])cc2)o1)C(O)c1ccccc1 (configuration not stated)	0	0	0	0	0	0
O=C(Nc1cnn(C23CC4CC(CC(C4)C2)C3)c1)c1cc(-c2ccccc2)on1	61	0	81	0	0	0
COc1ccc(Br)cc1/C=C/C(=O)Nc1ccc2ccccc2c1	0	0	77	0	0	0
COc1ccc(C(=O)c2ccc(Cl)cc2)c2ccccc12	0	0	0	0	0	0
Cc1ccccc1OCC(=O)NNC(=S)NC(=O)c1ccco1	0	0	-	0	115	0
COc1cccc(C(=O)NC(=S)Nc2ccccc2N2CCCC2)c1	0	0	0	0	0	0
